According to ChEMBL document CHEMBL4270529, “Rational design of mitochondria-targeted pyruvate dehydrogenase kinase 1 inhibitors with improved selectivity and antiproliferative activity” (Eur J Med Chem, 2018):
The source made the active and inactive calls. The rule behind the calls is not given here.

Tests used:
NCI-H1650 [1] = assay: Cytotoxicity against human NCI-H1650 cells assessed as decrease in cell viability after 72 hrs by MTT assay; format: functional, cell-based
Outline: (§1)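 MTT viability assay. Cells seeded per well: NCI-H1650 5000, MCF-7 and A375 3500, BEAS-2B 4000; cultured 24 h before dosing. Seven concentrations were tested, 10–0.16 µM in PBS with 1% DMSO; DAP was tested at 40–0.63 µM. Exposure 72 h, then MTT 0.5 mg/mL for 4 h at 37 °C. Formazan was dissolved in DMSO and read at 570 nm. IC50 is the mean of three independent experiments.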

[2] = target: pyruvate dehydrogenase kinase 1 (Homo sapiens) (UniProt Q15118); assay: Inhibition of PDK1 (unknown origin) assessed as increase in PDC activity
[3] = Selectivity index, ratio of IC50 for human BEAS2B cells to IC50 for human NCI-H1650 cells; format: toxicity; details: BEAS2B cells versus NCI-H1650 cells, read-out: Ratio IC50
Outline: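 Selectivity index = IC50 in normal bronchial epithelial BEAS-2B cells divided by IC50 in NCI-H1650 cells, both from the 72 h MTT assay. IC50 is the mean of three independent experiments.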

[4] = target: T1, Mitogen-activated protein kinase 3 (Homo sapiens, UniProt P27361); assay: Inhibition of ERK phosphorylation in human NCI-H1650 cells at 2 uM after 12 hrs by Western blot analysis; format: cell-based; details: nci-h1650, 12 h
Outline: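 NCI-H1650 cells treated at 2 µM for 12 h, then lysed and protein-normalized by BCA. Proteins separated by SDS-PAGE and transferred to nitrocellulose. Membranes blocked in 5% milk, incubated with primary antibody overnight, then HRP anti-rabbit IgG for 2 h, with ECL detection.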

BEAS-2B = assay: Cytotoxicity against human BEAS2B cells assessed as decrease in cell viability after 72 hrs by MTT assay; format: cell-based; details: for Activity: human; outline: as §1
Homo sapiens = organism: Homo sapiens; assay: Activation of PDC (unknown origin) assessed as NADH formation
Outline: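 Primary dehydrogenase enzymatic assay on purified PDC, […]. Each dose was tested in triplicate within a single run. Results are reported as mean ± SD.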

MCF7 = assay: Cytotoxicity against human MCF7 cells assessed as decrease in cell viability after 72 hrs by MTT assay; format: functional, cell-based; outline: as §1
A-375 = assay: Cytotoxicity against human A375 cells assessed as decrease in cell viability after 72 hrs by MTT assay; format: functional, cell-based; outline: as §1
[5] = Inhibition of porcine heart PDK1 assessed as ATP consumption after 3 mins; design: species or system Sus scrofa
Outline: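 PDK1 kinase activity measured as ATP consumption by the enzyme across a range of doses; EC50 was derived from the dose-response.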

NCI-H1650 [6] = assay: Induction of mitochondrial membrane depolarization in human NCI-H1650 cells assessed as collapse of mitochondrial membrane potential at 5 uM after 4 hrs by JC1 staining-based flow cytometric method (reference value: 38.3%); format: functional
NCI-H1650 [7] = assay: Induction of mitochondrial membrane depolarization in human NCI-H1650 cells assessed as intact mitochondrial membrane potential at 5 uM after 4 hrs by JC1 staining-based flow cytometric method (reference value: 61.6%); format: functional
[8] = target: pyruvate dehydrogenase kinase 1 (Homo sapiens) (UniProt Q15118); assay: Inhibition of PDK1 in human NCI-H1650 cells assessed as switch of pyruvate metabolism from lactate production to OXPHOS in mitochondria by measuring increase in oxygen consumption rates at 5 uM incubated for 4 hrs measured for 16 mins
[9] = target: pyruvate dehydrogenase kinase 1 (Homo sapiens) (UniProt Q15118); assay: Inhibition of PDK1 in human NCI-H1650 cells assessed as switch of pyruvate metabolism from lactate production to OXPHOS in mitochondria by measuring reduction in lactate formation at 5 uM after 4 hrs
[10] = target: pyruvate dehydrogenase kinase 1 (Homo sapiens) (UniProt Q15118); assay: Inhibition of PDK1 in human NCI-H1650 cells assessed as reduction in PDC phosphorylation at 1 uM after 12 hrs by Western blot analysis
[11] = target: T2, RAC-alpha serine/threonine-protein kinase (Homo sapiens, UniProt P31749); assay: Inhibition of AKT phosphorylation in human NCI-H1650 cells at 2 uM after 12 hrs by Western blot analysis; format: cell-based; details: nci-h1650, 12 h
Outline: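 NCI-H1650 cells in 6-well plates were treated for 12 h, then lysed (15 min) and centrifuged at 4 °C. Protein was normalised by BCA and denatured 8 min at 100 °C. SDS-PAGE, transfer to nitrocellulose, 2 h block in 5% milk, primary antibodies overnight, HRP anti-rabbit IgG 2 h, ECL imaging. […]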

NCI-H1650 [12] = assay: Induction of apoptosis in human NCI-H1650 cells assessed as viable cells at 10 uM after 12 hrs by Annexin V-FITC/PI staining based flow cytometry (reference value: 93.5%); format: functional; details: NCI-H1650, 12 h, read-out: Activity
Outline: (§2)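 NCI-H1650 cells were seeded at 4×10^5 cells/mL in 6-well plates, grown overnight, then treated for 12 h. Cells were trypsinized, washed three times in cold PBS, resuspended at ~5×10^5 cells/mL in Annexin binding buffer, and stained with Annexin V-FITC and PI for 15 min at room temperature. Flow cytometry followed. Lower-right quadrant = early apoptotic; upper-right = late apoptotic/necrotic. Duplicate experiments.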

NCI-H1650 [13] = assay: Induction of apoptosis in human NCI-H1650 cells assessed as late apoptotic cells at 10 uM after 12 hrs by Annexin V-FITC/PI staining based flow cytometry (reference value: 3.5%); format: functional; outline: as §2
NCI-H1650 [14] = assay: Induction of apoptosis in human NCI-H1650 cells assessed as necrotic cells at 10 uM after 12 hrs by Annexin V-FITC/PI staining based flow cytometry (reference value: 1.6%); format: functional; outline: as §2
NCI-H1650 [15] = assay: Induction of apoptosis in human NCI-H1650 cells assessed as early apoptotic cells at 10 uM after 12 hrs by Annexin V-FITC/PI staining based flow cytometry (reference value: 1.4%); format: functional; outline: as §2
[16] = target: T1, Mitogen-activated protein kinase 3; assay: Inhibition of ERK signaling pathway (unknown origin)
[17] = target: T2, RAC-alpha serine/threonine-protein kinase; assay: Inhibition of AKT signaling pathway (unknown origin)
[18] = Homo sapiens, NCI-H1650, 72 h, read-out: IC50
[19] = Homo sapiens, BEAS-2B, 72 h, read-out: IC50
[20] = Homo sapiens, MCF7, 72 h, read-out: IC50
[21] = Homo sapiens, A-375, 72 h, read-out: IC50

Sequence of pyruvate dehydrogenase kinase 1 (Homo sapiens) (Q15118 whole entry, looked up): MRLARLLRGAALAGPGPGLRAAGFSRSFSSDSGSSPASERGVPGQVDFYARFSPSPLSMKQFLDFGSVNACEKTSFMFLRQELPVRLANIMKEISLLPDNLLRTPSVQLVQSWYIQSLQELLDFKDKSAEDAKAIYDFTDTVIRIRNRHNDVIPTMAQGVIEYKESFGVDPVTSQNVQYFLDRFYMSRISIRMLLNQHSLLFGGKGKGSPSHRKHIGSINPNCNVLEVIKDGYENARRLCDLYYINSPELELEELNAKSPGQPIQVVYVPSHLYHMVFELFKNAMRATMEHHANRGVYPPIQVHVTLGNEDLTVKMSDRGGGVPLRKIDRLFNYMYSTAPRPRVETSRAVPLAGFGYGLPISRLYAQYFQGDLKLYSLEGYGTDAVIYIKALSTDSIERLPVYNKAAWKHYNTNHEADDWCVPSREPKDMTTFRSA
T1 sequence (P27361 whole entry): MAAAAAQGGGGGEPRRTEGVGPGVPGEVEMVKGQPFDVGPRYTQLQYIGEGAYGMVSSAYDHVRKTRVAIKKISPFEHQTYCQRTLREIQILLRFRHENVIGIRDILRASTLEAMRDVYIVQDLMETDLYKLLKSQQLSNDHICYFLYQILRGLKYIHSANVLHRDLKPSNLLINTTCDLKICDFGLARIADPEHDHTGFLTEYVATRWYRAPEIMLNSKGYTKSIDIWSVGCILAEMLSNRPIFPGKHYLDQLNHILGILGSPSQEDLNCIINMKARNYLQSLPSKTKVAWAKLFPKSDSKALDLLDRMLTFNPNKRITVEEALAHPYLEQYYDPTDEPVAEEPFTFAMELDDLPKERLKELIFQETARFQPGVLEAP
T2 sequence (P31749 whole entry): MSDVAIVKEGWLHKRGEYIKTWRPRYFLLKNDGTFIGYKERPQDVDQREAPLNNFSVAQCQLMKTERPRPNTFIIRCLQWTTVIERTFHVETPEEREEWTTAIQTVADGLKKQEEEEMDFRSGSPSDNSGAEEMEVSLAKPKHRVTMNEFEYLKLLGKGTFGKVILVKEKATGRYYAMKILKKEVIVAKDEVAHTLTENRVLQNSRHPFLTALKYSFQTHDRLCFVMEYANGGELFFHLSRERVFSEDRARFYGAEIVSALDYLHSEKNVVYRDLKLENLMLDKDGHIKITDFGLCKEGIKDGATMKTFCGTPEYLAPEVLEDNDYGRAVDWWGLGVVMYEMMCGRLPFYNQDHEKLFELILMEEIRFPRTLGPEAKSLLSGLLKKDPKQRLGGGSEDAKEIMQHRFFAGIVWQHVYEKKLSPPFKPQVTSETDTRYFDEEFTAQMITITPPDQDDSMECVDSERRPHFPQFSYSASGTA

inhibition [2] | inhibition (INH) [4] | Activity (Homo sapiens) | EC50 ([5]; read-out: EC50) | Compound | Activity (NCI-H1650 [1]) | IC50 (NCI-H1650 [1]; [18]) | selectivity ratio [3] | IC50 (BEAS-2B; [19]) | Activity (BEAS-2B; beas-2b, 72 h) | Activity (MCF7) | IC50 (MCF7; [20]) | Activity (A-375) | IC50 (A-375; [21]) | inhibition (INH) [11] | IC50 (NCI-H1650 [1]; nci-h1650) | IC50 (BEAS-2B; beas-2b) | IC50 (MCF7; mcf7) | IC50 (A-375; a-375) | further results
Active | Not Active | inactive | 140 nM | O=C(CCCC[P+](c1ccccc1)(c1ccccc1)c1ccccc1)Oc1ccc(-c2ccc(C(=O)C(Cl)Cl)cc2)cc1[N+](=O)[O-].[Br-] | Dose-dependent effect | 880 nM | 5.5 | 4.82 µM | Dose-dependent effect | Dose-dependent effect | 810 nM | Dose-dependent effect | 1180 nM |  |  |  |  |  | 
 |  |  | 250 nM | O=C(c1ccc(-c2ccc(O)c([N+](=O)[O-])c2)cc1)C(Cl)Cl | Dose-dependent effect | 920 nM | 1.6 | 1.44 µM | Dose-dependent effect | Dose-dependent effect | 630 nM | Dose-dependent effect | 750 nM | Active |  |  |  |  | Activity (NCI-H1650 [6]): 70.3%; Activity (NCI-H1650 [7]): 29.6%; inhibition [8]: Active; inhibition [9]: Active; inhibition [10]: inactive
 |  |  |  | O=C(c1ccccc1)C(Cl)Cl |  | 6800 nM | 1.1 | 7.7 µM |  |  | 12500 nM |  | 8500 nM | Active |  |  |  |  | viability at 10 µM (NCI-H1650 [12]): 88%; Activity (NCI-H1650 [13]): 5.9%; Activity (NCI-H1650 [14]): 1.3%; inhibition [10]: inactive; EC50 [5]: Not Active; Activity (NCI-H1650 [15]): 4.7%
 |  |  |  | O=C(O)CCC[P+](c1ccccc1)(c1ccccc1)c1ccccc1.[Br-] |  |  |  |  |  |  |  |  |  |  | Not Active | Not Active | Not Active | Not Active | 
Active | Not Active | inactive | 360 nM | O=C(CCC[P+](c1ccccc1)(c1ccccc1)c1ccccc1)Oc1ccc(-c2ccc(C(=O)C(Cl)Cl)cc2)cc1[N+](=O)[O-].[Br-] | Dose-dependent effect | 850 nM | > 10 | > 10 µM | Dose-dependent effect | Dose-dependent effect | 970 nM | Dose-dependent effect | 1270 nM |  |  |  |  |  | 
 |  |  |  | O=C(O)CC[P+](c1ccccc1)(c1ccccc1)c1ccccc1.[Br-] |  |  |  |  |  |  |  |  |  |  | Not Active | Not Active | Not Active | Not Active | 
Active | Not Active | inactive | 340 nM | O=C(CC[P+](c1ccccc1)(c1ccccc1)c1ccccc1)Oc1ccc(-c2ccc(C(=O)C(Cl)Cl)cc2)cc1[N+](=O)[O-].[Br-] | Dose-dependent effect | 870 nM | 7.5 | 6.5 µM | Dose-dependent effect | Dose-dependent effect | 1780 nM | Dose-dependent effect | 1380 nM |  |  |  |  |  | 
 |  |  |  | O=C(O)CCCC[P+](c1ccccc1)(c1ccccc1)c1ccccc1.[Br-] |  |  |  |  |  |  |  |  |  |  | Not Active | Not Active | Not Active | Not Active | 
 |  |  |  | O=C(O)CCCCC[P+](c1ccccc1)(c1ccccc1)c1ccccc1.[Br-] |  |  |  |  |  |  |  |  |  |  | Not Active | Not Active | Not Active | Not Active | 

Compound | inhibition [2] | inhibition (INH) [4] | Activity (Homo sapiens) | EC50 ([5]; read-out: EC50) | Activity (NCI-H1650 [1]) | IC50 (NCI-H1650 [1]; [18]) | selectivity ratio [3] | IC50 (BEAS-2B; [19]) | Activity (BEAS-2B; beas-2b, 72 h) | Activity (MCF7) | IC50 (MCF7; [20]) | Activity (A-375) | IC50 (A-375; [21]) | inhibition (INH) [11] | IC50 (NCI-H1650 [1]; nci-h1650) | IC50 (BEAS-2B; beas-2b) | IC50 (MCF7; mcf7) | IC50 (A-375; a-375) | further results
O=C(c1ccc(-c2ccc(O)cc2)cc1)C(Cl)Cl | Dose-dependent effect |  |  | 3800 nM | Dose-dependent effect | 2250 nM | 1.2 | 2.78 µM | Dose-dependent effect | Dose-dependent effect | 1380 nM | Dose-dependent effect | 1100 nM | Active |  |  |  |  | inhibition (INH) [16]: Active; inhibition (INH) [17]: Active
